The target of assay [1] is Tubulin beta chain (Sus scrofa) (UniProt P02554). Briefly: The photoincorporation of [3H]AzB-taxol into beta-subunit of tubulin was evaluated at initial ratio of 0.5.
Assay [2] is described as follows: The ratio of […]/tubulin noncovalently bound […] at initial ratio of 4.0. Summed up:
(§1)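 Noncovalent binding without irradiation: 5 μM tubulin with varied [3H]AzB-taxol, 20 min at 37 °C. Centrifuged at 40000g; pellets washed with buffer, recentrifuged and dissolved in 0.1 M NaOH. Bound mol/mol from protein and radioactivity.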

A short description of assay [3]: The ratio of AzT-taxol/tubulin noncovalently bound after irradiation at initial ratio of 0.5. Particulars: in the assay text read “before irradiation” for “after irradiation”. Summed up: as §1
Assay [4] has as its system Tubulin (Bos taurus). Briefly: The incorporation of [3H]AzB-taxol into tubulin was evaluated after irradiation with 350 nM lamp.
Assay [5] relates to Tubulin (Bos taurus). Briefly: The photoincorporation of [3H]AzB-taxol into tubulin was evaluated from tubulin in 8M urea.
Assay [6] has as its target Tubulin alpha chain (Sus scrofa) (UniProt P02550). The experiment in a line: The photoincorporation of [3H]AzB-taxol into alpha-subunit of tubulin was evaluated at initial ratio of 0.5. In outline: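 Tubulin (5 μM) with [3H]AzB-taxol at the stated initial ratio, 20 min at 37 °C, then irradiated 20 min at 300 nm. Ethanol-washed precipitate run on SDS-PAGE (7.5% running gel, 3% stacking gel) and stained with Coomassie. α- and β-bands excised, dissolved in 30% H2O2 at 65 °C and counted; results are % of incorporation per subunit, n = 2–3 experiments.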

Assay [7] in a line: The ratio of AzT-taxol/tubulin covalently bound after irradiation at initial ratio of 4.0. Summed up: (§2)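 Tubulin (5 μM) with [3H]AzB-taxol at varied initial ratios, 20 min at 37 °C in Pipes/EGTA/MgSO4/DTT/GTP buffer pH 6.9, then irradiated 20 min at 300 nm. Centrifuged at 40000g, 10 min, 37 °C. Pellet washed repeatedly with 50% ethanol, dissolved in 0.1 M NaOH. Covalent mol/mol from radioactivity and protein.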

Assay [8] relates to Tubulin (Bos taurus). Briefly: The incorporation of [3H]AzB-taxol into tubulin was evaluated after irradiation with 300 nM lamp.
Assay [9] in a line: The ratio of […]/tubulin noncovalently bound […] at initial ratio of 1.0. Summed up:
as §1

Assay [10] can be described thus: The ratio of AzT-taxol/tubulin noncovalently bound […] at initial ratio of 2.0. Summed up:
as §1

Assay [11] can be described thus: The ratio of AzT-taxol/tubulin covalently bound after irradiation at initial ratio of 2.0. Summed up:
as §2

The test system of assay [12] is Tubulin (Bos taurus). Briefly: The photoincorporation of [3H]AzB-taxol into tubulin was evaluated from unpolymerized tubulin on ice.
In assay [13] the test system is Tubulin (Bos taurus). The experiment in a line: The photoincorporation of [3H]AzB-taxol into tubulin was evaluated by incubation in dark.
A short description of assay [14]: The ratio of AzT-taxol/tubulin noncovalently bound […] at initial ratio of 3.0. Summed up: as §1
The target in assay [15] is Tubulin beta chain (Sus scrofa) (UniProt P02554). Briefly: The photoincorporation of [3H]-AzB-taxol into beta-subunit of tubulin was evaluated at initial ratio of 1.0.
Assay [16] can be described thus: The ratio of AzT-taxol/tubulin covalently bound after irradiation at initial ratio of 1.0. Summed up: as §2
Assay [17] deals with Tubulin (Bos taurus). The experiment in a line: The inhibition of photoincorporation of AzB-taxol into tubulin was evaluated in the presence of 7.5 uM of taxol; Complete inhibition.
Assay [18] in a line: The ratio of AzT-taxol/tubulin covalently bound after irradiation at initial ratio of 0.5. In outline:
as §2

Assay [19] deals with Tubulin (Bos taurus). Briefly: The photoincorporation of [3H]AzB-taxol into tubulin was evaluated by preirradiation of the compound.
Assay [20] deals with Tubulin (Bos taurus). The experiment in a line: The photoincorporation of [3H]AzB-taxol into tubulin was evaluated from polymerized tubulin.
Assay [21] can be described thus: The ratio of AzT-taxol/tubulin covalently bound after irradiation at initial ratio of 3.0. In outline: as §2
For assay [22], the system named is Tubulin alpha chain (Bos taurus). The experiment in a line: The photoincorporation of [3H]AzB-taxol into alpha-subunit of tubulin was evaluated at initial ratio of 1.0.
For assay [23], the system named is Tubulin (Bos taurus). The experiment in a line: The incorporation of [3H]AzB-taxol into tubulin was evaluated after irradiation with 254 nM lamp.

Drawing on ChEMBL document CHEMBL1127780, “Synthesis of a photoaffinity taxol analogue and its use in labeling tubulin” (J Med Chem, 1994), this text covers Incorporated, Ratio and Amount incorporated (M (M of tubulin)-1) for one compound.

“And” between values parts separate entries of the source, which are not always exact repeats. Identical values can stand only once.

Sequence of Tubulin beta chain (Sus scrofa) (P02554 whole entry, looked up): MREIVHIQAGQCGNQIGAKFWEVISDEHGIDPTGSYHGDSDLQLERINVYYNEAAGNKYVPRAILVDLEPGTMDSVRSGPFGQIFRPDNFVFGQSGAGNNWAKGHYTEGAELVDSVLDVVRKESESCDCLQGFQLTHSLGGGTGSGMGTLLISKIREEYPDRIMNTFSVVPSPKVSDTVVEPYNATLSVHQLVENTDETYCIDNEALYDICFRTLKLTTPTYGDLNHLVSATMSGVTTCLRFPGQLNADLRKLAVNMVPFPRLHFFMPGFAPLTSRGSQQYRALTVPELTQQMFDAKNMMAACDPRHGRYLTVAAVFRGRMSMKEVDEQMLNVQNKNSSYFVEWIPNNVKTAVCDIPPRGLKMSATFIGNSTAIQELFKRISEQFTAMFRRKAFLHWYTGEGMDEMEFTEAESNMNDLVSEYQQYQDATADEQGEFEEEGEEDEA
Sequence of Tubulin alpha chain (Sus scrofa) (P02550 whole entry, looked up): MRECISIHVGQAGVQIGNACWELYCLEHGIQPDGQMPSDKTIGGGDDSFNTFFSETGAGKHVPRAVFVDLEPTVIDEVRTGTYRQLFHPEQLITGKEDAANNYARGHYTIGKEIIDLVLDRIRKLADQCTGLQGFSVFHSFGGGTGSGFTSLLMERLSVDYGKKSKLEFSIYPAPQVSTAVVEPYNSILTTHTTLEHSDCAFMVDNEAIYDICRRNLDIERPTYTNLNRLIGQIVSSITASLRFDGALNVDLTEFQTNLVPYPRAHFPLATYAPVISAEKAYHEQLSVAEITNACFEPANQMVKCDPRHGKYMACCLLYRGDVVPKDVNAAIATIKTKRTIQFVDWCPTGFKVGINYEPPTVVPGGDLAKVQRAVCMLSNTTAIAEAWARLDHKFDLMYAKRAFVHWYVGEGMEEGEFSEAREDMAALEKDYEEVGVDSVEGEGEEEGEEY

Take `CC(=O)O[C@H]1C(=O)[C@@]2(C)C([C@H](OC(=O)c3ccccc3)[C@]3(O)C[C@H](OC(=O)[C@H](O)C(NC(=O)c4ccc(N=[N+]=[N-])cc4)c4ccccc4)C(C)=C1C3(C)C)[C@]1(OC(C)=O)CO[C@@H]1C[C@@H]2O` (stereo partly drawn): the Incorporated in assay [1] is 80% and 81%; in [6], 20% and 19%; in assay [15] it was 86%; with Tubulin (Bos taurus) [17], “Complete inhibition”; in assay [22], 14%. For the same compound, the Ratio was found to be 1.19 in [2]; 0.5 in [3]; 0.24 in assay [7]; 0.85 in assay [9]; 1.22 in [10]; 0.23 in [11]. Besides, the Ratio in assay [14] came to 1.2; in assay [16], 0.17; in assay [18], 0.13; in assay [21], 0.23. For the same compound, the Amount incorporated (M (M of tubulin)-1) worked out at 0.025 with Tubulin (Bos taurus) [4]; 0.015 with Tubulin (Bos taurus) [5]; 0.12 with Tubulin (Bos taurus) [8]; 0.03 with Tubulin (Bos taurus) [12]; 0.008 in the assay with Tubulin (Bos taurus) [13]; 0.016 in the assay on Tubulin (Bos taurus) [19]. Further, the figures for the Amount incorporated (M (M of tubulin)-1) in the assay with Tubulin (Bos taurus) [20] and with Tubulin (Bos taurus) [23] were 0.15 and 0.13, respectively.
